{"data": "Experimental data of several laboratories", "cell line": "Vero", "observed": "cell growth or viability", "note": "Lines come from different studies, so protocols differ."}
{"SMILES": "O=C(NNC(=O)c1cc2ccccc2s1)c1ccc([N+](=O)[O-])o1", "test": "MTT", "setting": "48 h", "quantity": "CC50", "value": "75 µM"}
{"SMILES": "CCCN(CCc1cccs1)[C@H]1CCc2c(O)cccc2C1", "test": "resazurin", "quantity": "CC50", "value": "9.48 µM"}
{"SMILES": "COC(=O)COc1c(Cc2cc(C(C)(C)CC(C)(C)C)cc(-n3nc4ccccc4n3)c2OCC(=O)OC)cc(C(C)(C)CC(C)(C)C)cc1-n1nc2ccccc2n1", "test": "MTT", "setting": "10 µM, 48 h", "quantity": "viability", "value": "89.5%"}
{"SMILES": "CN(C)c1ncnc2c1ncn2[C@@H]1O[C@H](CCl)[C@@H](NC(=O)[C@H](CSC(c2ccccc2)c2ccccc2)NC(=O)OC(C)(C)C)[C@H]1O", "test": "MTT", "quantity": "CC50", "value": "> 100 µM"}
{"SMILES": "CC1(F)CN(C(=O)Cn2c(=O)c(C(=O)NCc3ccc(Cl)cc3)cc3nc(N4CCNC4=O)cnc32)C1", "test": "CCK-8", "setting": "5 days", "quantity": "CC50", "value": "> 40 µM"}
{"SMILES": "CO[C@@]12[C@H](COC(N)=O)C3=C(C(=O)C(C)=C(N)C3=O)N1C[C@@H]1N[C@@H]12", "test": "resazurin", "quantity": "CC50", "value": "0.39 µM"}
{"SMILES": "CN1CCN(c2cnc3c(cc(C(=O)NCc4ccc(Cl)cc4)c(=O)n3CC(=O)N3CC(C)(F)C3)n2)C1=O", "test": "CCK-8", "setting": "5 days", "quantity": "CC50", "value": "> 40 µM"}
{"SMILES": "O=C(Cn1ccnc1[N+](=O)[O-])NCc1ccccc1", "test": "MTT", "quantity": "CC50", "value": "142 µM"}
